Assay results: the RNAGym collection of RNA variant scans (doi:10.1126/science.aae0568)
Variants at the floor of the assay were thinned out.

B1: tRNA (parent)
chain: GUUCCGUUGGCGUAAUGGUAACGCGUCUCCCUCCUAAGGAGAAGACUGCGGGUUCGAGUCCCGUACGGAACG

Variants of: B1
Assay: yeast fitness relative to wild type (ratio to wild type); higher = fitter; tRNA-Arg(CCU), competitive growth, 37 C, YPD
In short: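 A pool of Saccharomyces cerevisiae strains, each with a tRNA-Arg(CCU) gene variant at the native genomic locus, was competed in YPD at 37°C for 24 hours across six parallel replicates. The variants had been chemically synthesised at a 3% per-site mutation rate over 69 sites, and gene amplicons before and after competition were read by 100-nucleotide paired-end sequencing. Darwinian fitness relative to wild type rested on changes in genotype frequencies. Genotypes required ≥ 100 starting reads, and estimates < 0.5 were set to 0.5.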

Row | Variant | yeast fitness
1 | C11U U35A G56C | ≤ 0.5
2 | C11U U35C A36U C46U G51A | ≤ 0.5
3 | C11U U35C A42G | ≤ 0.5
4 | C11U U35C A70G | 0.641
5 | C11U U35C G44A | 0.727
6 | C11U U35C U64A | ≤ 0.5
7 | C11U U47A | 0.808
8 | C11U U47C A57G A69U | 0.565
9 | C11U U53A C62A | ≤ 0.5
10 | C11U U53C | 0.652
11 | C11U U53C A57C | ≤ 0.5
12 | C11U U54C A57G | 0.553
13 | C11U U54C G56A | ≤ 0.5
14 | C11U U59A A69C | 0.537
15 | C11U U59A C60U | 0.543
16 | C11U U64G | 0.739
17 | G12A A14C A20C A42G G44A | ≤ 0.5
18 | G12A A14C C31G A65C | ≤ 0.5
19 | G12A A14C U16C C31U C49G C60A | ≤ 0.5
20 | G12A A14G | 0.958
21 | G12A A14G A15G C27U G38A G68C | ≤ 0.5
22 | G12A A14G C24G C31U C55A | ≤ 0.5
23 | G12A A14G C30G A70U | 0.616
24 | G12A A14U A21U U32G A37G A45G C55A | ≤ 0.5

Row | Variant | yeast fitness
25 | G12A A14U C66A A70G | ≤ 0.5
26 | G12A A15C C46G G58C C61A | ≤ 0.5
27 | G12A A15C C62G A65C | ≤ 0.5
28 | G12A A15C C62U C66G | ≤ 0.5
29 | G12A A15C G58C | ≤ 0.5
30 | G12A A15G A70U | 0.682
31 | G12A A15G C22U C31A U35G C61U A65C A69G | ≤ 0.5
32 | G12A A15G C24A A36U C61U G67U | 0.761
33 | G12A A15G C27A | ≤ 0.5
34 | G12A A15G C29G G48A C62U C66U | ≤ 0.5
35 | G12A A15G G25C C30G G67C | ≤ 0.5
36 | G12A A15G G48C A57U | ≤ 0.5
37 | G12A A15U C22A U26A C33G G38C G41C A43C U47G G67C | ≤ 0.5
38 | G12A A15U C24G G63C | ≤ 0.5
39 | G12A A15U C24U G44C G52C | ≤ 0.5
40 | G12A A15U C24U G44C G52C A69U | ≤ 0.5
41 | G12A A15U C33A A36U C62U | ≤ 0.5
42 | G12A A15U G17A | ≤ 0.5
43 | G12A A20C | 0.875
44 | G12A A20C A65U | 0.57
45 | G12A A20C C24G U54A C60G C66U | ≤ 0.5
46 | G12A A20C C29A | ≤ 0.5
47 | G12A A20C U28C | 0.664
48 | G12A A20G | 0.923

Row | Variant | yeast fitness
49 | G12A A20G A21G C22G | ≤ 0.5
50 | G12A A20G A21U A40G | ≤ 0.5
51 | G12A A20G A45U C49G A57U | ≤ 0.5
52 | G12A A20G G48A | 0.63
53 | G12A A20G U26C C31G C33U A42U G67C | ≤ 0.5
54 | G12A A20G U28A C55A G56A | 0.537
55 | G12A A20U A42C | 0.692
56 | G12A A20U G23C U32C A69G | ≤ 0.5
57 | G12A A21C C31U | ≤ 0.5
58 | G12A A21C G23A C46G U53C | ≤ 0.5
59 | G12A A21G A40U | 0.564
60 | G12A A21G A40U G67U | ≤ 0.5
61 | G12A A21G C34U C62A A69U | ≤ 0.5
62 | G12A A21G C34U G67U | ≤ 0.5
63 | G12A A21G C46G G51A A69U | ≤ 0.5
64 | G12A A21G C46G G51A G67C | ≤ 0.5
65 | G12A A21G G39A A45G G50A A69U | ≤ 0.5
66 | G12A A21G G44A C46U A69C | 0.507
67 | G12A A36U | 0.612
68 | G12A A37U | 0.653
69 | G12A A37U A42C | 0.559
70 | G12A A40C A65C | 0.655
71 | G12A A40C C66U | 0.532
72 | G12A A40C G58C U59C G63A | ≤ 0.5

Row | Variant | yeast fitness
73 | G12A A40G C46A | 0.752
74 | G12A A40U A45G C60A | ≤ 0.5
75 | G12A A42C | 0.89
76 | G12A A42C G50C | ≤ 0.5
77 | G12A A42G C66G G67C | ≤ 0.5
78 | G12A A42U | 0.856
79 | G12A A42U C61G | 0.505
80 | G12A A43G G48C | 0.568
81 | G12A A43U A45C | ≤ 0.5
82 | G12A A43U A45C G50C C60U | ≤ 0.5
83 | G12A A43U A45C U54C G67C | 0.525
84 | G12A A45G | 0.953
85 | G12A A45G C62U | 0.531
86 | G12A A45U | 1.03
87 | G12A A57C | 0.618
88 | G12A A65G | 0.98
89 | G12A A65U | 0.861
90 | G12A A70G | 1.02
91 | G12A A70U | 0.99
92 | G12A C22A C24A | ≤ 0.5
93 | G12A C22A C24A A65U | ≤ 0.5
94 | G12A C22G | 1
95 | G12A C22G A43G C55A | ≤ 0.5
96 | G12A C22G C24A G38A | ≤ 0.5

Row | Variant | yeast fitness
97 | G12A C22G C27A | 0.663
98 | G12A C22G C29U | 0.551
99 | G12A C22U A57U | ≤ 0.5
100 | G12A C24A A36C C61U G67U | 0.615
101 | G12A C24A A36U | 0.666
102 | G12A C24A A36U A37G C61U G67U | ≤ 0.5
103 | G12A C24A C34A C49A G63U G67A | ≤ 0.5
104 | G12A C24A U26G A43C C62G G63A C66G A69G | ≤ 0.5
105 | G12A C24A U64C | 0.682
106 | G12A C24G A40C A43C C46U C49U G68C A69U | ≤ 0.5
107 | G12A C24G A40C A43C C46U C62A | ≤ 0.5
108 | G12A C24G A40C A43C C46U G56A G68C A69U | ≤ 0.5
109 | G12A C24G C29A | ≤ 0.5
110 | G12A C24G C62G | ≤ 0.5
111 | G12A C24G U26G G39C C49G A65G | ≤ 0.5
112 | G12A C24G U35A A36G A40C G67A | ≤ 0.5
113 | G12A C24U A65U G68A | ≤ 0.5
114 | G12A C24U C27A | 0.575
115 | G12A C24U C49G G56C G58A | ≤ 0.5
116 | G12A C24U C55G A70U | 0.531
117 | G12A C24U G25A C30U C46A | 0.571
118 | G12A C24U G41A | 0.544
119 | G12A C27G A43U | 0.53
120 | G12A C27G G50A | ≤ 0.5

Row | Variant | yeast fitness
121 | G12A C27G U32G C60A | ≤ 0.5
122 | G12A C27U A36C A42U C46U | ≤ 0.5
123 | G12A C27U A37C A45G | ≤ 0.5
124 | G12A C27U C30G C55U A57C | 0.547
125 | G12A C27U U32A | 0.702
126 | G12A C29A | 0.652
127 | G12A C29A A45U | 0.531
128 | G12A C29A A65U | ≤ 0.5
129 | G12A C29A C60U | ≤ 0.5
130 | G12A C29G | 0.61
131 | G12A C29G A65U | 0.58
132 | G12A C29G C66U | 0.574
133 | G12A C29U G56C | ≤ 0.5
134 | G12A C29U U35A G44C C61A | ≤ 0.5
135 | G12A C30A C31G U54G | ≤ 0.5
136 | G12A C30G A40C | ≤ 0.5
137 | G12A C30G U59A | ≤ 0.5
138 | G12A C30U A40U C49A G56A A57U | ≤ 0.5
139 | G12A C30U C46G | ≤ 0.5
140 | G12A C30U U32G A36U G39C G50C | ≤ 0.5
141 | G12A C30U U47A G67C | ≤ 0.5
142 | G12A C31A G38C A65G | ≤ 0.5
143 | G12A C31U | 0.919
144 | G12A C31U C61G | 0.543

Row | Variant | yeast fitness
145 | G12A C31U C61U A70G | 0.541
146 | G12A C31U G52A G56C | 0.569
147 | G12A C31U U53A U54G G58C C62U | 0.635
148 | G12A C33A | 0.644
149 | G12A C33A G51C | ≤ 0.5
150 | G12A C33A U54G A70C | 0.541
151 | G12A C33G A36C A37G G44A | ≤ 0.5
152 | G12A C33U A36C | 0.563
153 | G12A C33U A36C C55G | ≤ 0.5
154 | G12A C33U A36C G51C A57U | ≤ 0.5
155 | G12A C33U C46A C55G | ≤ 0.5
156 | G12A C33U G39C C66G | ≤ 0.5
157 | G12A C34A G51U G58A G63U | ≤ 0.5
158 | G12A C34A G52C C60A | ≤ 0.5
159 | G12A C34G | 0.644
160 | G12A C34U A37U G41A C55U A69C | ≤ 0.5
161 | G12A C34U A37U G41A G50C | 0.561
162 | G12A C46A | 1.05
163 | G12A C46G A70G | 0.703
164 | G12A C46U C62U | 0.732
165 | G12A C49A G68A | ≤ 0.5
166 | G12A C49A U54A | ≤ 0.5
167 | G12A C49U C62A | 0.625
